Results from different studies.
Each line is one published result; the experiments were not run side by side.
Target: Ephrin type-B receptor 1 (EPHB1, Homo sapiens, UniProt P54762)
Sequence (P54762 18-984, as in one of the studies): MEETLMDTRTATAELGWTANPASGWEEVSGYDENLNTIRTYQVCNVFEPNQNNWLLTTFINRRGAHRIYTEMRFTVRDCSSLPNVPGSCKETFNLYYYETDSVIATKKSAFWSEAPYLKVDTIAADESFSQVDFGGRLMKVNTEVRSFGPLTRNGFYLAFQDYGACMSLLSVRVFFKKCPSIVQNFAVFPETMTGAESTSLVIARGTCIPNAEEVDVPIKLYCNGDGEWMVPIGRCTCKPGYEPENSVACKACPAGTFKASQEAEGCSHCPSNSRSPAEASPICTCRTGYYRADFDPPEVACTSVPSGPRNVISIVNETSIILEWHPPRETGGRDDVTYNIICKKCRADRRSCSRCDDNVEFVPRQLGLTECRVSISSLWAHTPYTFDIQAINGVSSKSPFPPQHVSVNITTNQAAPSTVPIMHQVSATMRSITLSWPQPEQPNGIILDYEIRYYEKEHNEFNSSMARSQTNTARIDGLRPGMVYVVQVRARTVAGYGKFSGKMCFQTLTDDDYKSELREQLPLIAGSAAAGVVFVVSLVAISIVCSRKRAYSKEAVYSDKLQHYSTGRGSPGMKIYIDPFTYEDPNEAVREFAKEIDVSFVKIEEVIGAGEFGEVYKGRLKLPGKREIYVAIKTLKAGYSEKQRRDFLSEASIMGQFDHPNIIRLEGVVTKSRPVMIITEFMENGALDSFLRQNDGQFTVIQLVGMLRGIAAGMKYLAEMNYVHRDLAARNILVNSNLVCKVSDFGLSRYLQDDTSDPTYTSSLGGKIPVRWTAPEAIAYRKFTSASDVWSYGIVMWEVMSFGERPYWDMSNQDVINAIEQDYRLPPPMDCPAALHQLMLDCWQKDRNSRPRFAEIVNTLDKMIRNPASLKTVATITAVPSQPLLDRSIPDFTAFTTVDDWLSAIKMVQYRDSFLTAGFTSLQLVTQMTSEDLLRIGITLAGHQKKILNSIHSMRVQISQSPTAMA

SMILES | effect on | method | tested at | remaining binding [%]
CN(c1nccc(-c2cnn3ncccc23)n1)C1CC1 | binding |  | 1 µM | 100
O=C(c1ccc(Nc2ncc(Cl)c(-c3cc4ccccc4s3)n2)cc1)N1CCC(N2CCCC2)CC1 | binding | competition with immobilised ligand | 1 µM | 33
O=C(NCC1CCOCC1)c1n[nH]cc1NC(=O)c1c(F)cccc1F | binding | competition with immobilised ligand | 1 µM | 100
O=C(c1ccc(Nc2nccc(-c3cc4ccccc4s3)n2)cc1)N1CCC(N2CCCC2)CC1 | binding | competition with immobilised ligand | 1 µM | 47
c1cncc(-c2cccc(Nc3nccc(NC4CCCCC4)n3)c2)c1 | binding | competition with immobilised ligand | 10 µM | 81
O=C(N[C@H]1CCCCC/C=C\C2C[C@@]2(C(=O)O)NC(=O)[C@@H]2C[C@@H](Oc3ccncc3)CN2C1=O)OC1CCCC1 (some centres unmarked) | cell-free assay | competition with immobilised ligand | 1 µM | 100
C=CC(=O)N1CCC(C(=O)NCC(=O)N2CCN(c3nc(-c4cnc(N)nc4C(F)F)nc(N4CCOCC4)n3)CC2)CC1 | binding | competition with immobilised ligand | 1 µM | 100
N[C@@H]1CCN(c2nccc(-c3cnn4ncccc34)n2)C1 | binding |  | 1 µM | 96
Nc1cnc(N2CCc3cc(S(=O)(=O)Nc4c(F)cc(Cl)cc4F)cc(N4CCCC4=O)c32)nc1 | cell-free assay | competition with immobilised ligand | 1 µM | 92
O=C(c1ccc(Nc2ncc(Cl)c(-c3ccc(Cl)s3)n2)cc1)N1CCC(N2CCCC2)CC1 | binding | competition with immobilised ligand | 1 µM | 30
COc1ncc2cc3ccccc3nc2c1C#N | cell-free assay | competition with immobilised ligand | 5 µM | 91
CN(C)c1nccc(-c2cnn3ncccc23)n1 | binding |  | 1 µM | 100
CNCc1ccccc1-c1csc([C@H](C)Nc2nc(C)nc3cc(OC)c(OC)cc23)c1 | cell-free assay | competition with immobilised ligand | 1 µM | 100
CN(CCCC(F)(F)F)c1nccc(-c2cnn3ncccc23)n1 | binding |  | 1 µM | 91
O=C(O)c1cc(-c2ccc(C3CCNCC3)cc2)c2ccc(-c3ccc(C(F)(F)F)cc3)cc2c1 | cell-free assay | competition with immobilised ligand | 1 µM | 100
CNC(=O)[C@@H]1CC[C@@H](n2c(-c3ccc4cnccc4c3)nc3ccc(C(=O)NCc4cccc(C(N)=O)c4)cc32)C1 | binding | competition with immobilised ligand | 1 µM | 100
c1cnn2ncc(-c3ccnc(N4CCC45COC5)n3)c2c1 | binding |  | 1 µM | 100
CN1CCN(c2cnc3c(C4CCN(C(=O)c5ccc(OC(F)(F)F)cc5N)CC4)ncnc3c2)CC1 | cell-free assay | competition with immobilised ligand | 1 µM | 100
C[C@H]1CCN(c2nccc(-c3cnn4ncccc34)n2)C1 | binding |  | 1 µM | 100
CCS(=O)(=O)c1cc2cc(C[C@](O)(CC(C)(C)c3ccc(F)cc3C(N)=O)C(F)(F)F)[nH]c2cn1 | cell-free assay | competition with immobilised ligand | 1 µM | 86
